Experimental data from ChEMBL document CHEMBL1143304, “Isolation, structure and biological activity of phomafungin, a cyclic lipodepsipeptide from a widespread tropical Phoma sp” (Bioorg Med Chem, 2009).
Converted amounts (≈) assume the structure as drawn. The source made the active and inactive calls. No cut-off for these calls is given here. Where a SMILES comes first, the peptide text is derived from it. [ ]: non-standard residue; d: D form. The star is where a group is joined. X1 = CCCCCCCCCCCCC(C)C(O)CC(=O)*; hSer = N[C@@H](CCO)C(=O)O

Legend:
Candida albicans [1] = experiment: Antimicrobial activity against Candida albicans MY1055 infected DBA/2 mouse administered twice daily for 2 days; assay type: functional, organism-based
Method in brief: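 DBA/2 mice (5 per group) were infected i.v. via lateral tail vein with 2.51 × 10^4 CFU per mouse. The sodium salt in water was given IP twice daily at 50, 25, 12.5, 5 or 2.5 mg/kg. Mortality and health were followed for 4 days. Kidney homogenates were plated on SDA (35 °C, 30–48 h). CFU/g kidney was compared with sham-treated controls by paired two-tailed t-test.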

Mus musculus [2] = experiment: Toxicity in Candida albicans MY1055 infected DBA/2 mouse assessed as mouse mortality at 12.5 mg/kg, ip administered twice daily for 2 days; assay type: organism-based; set-up: dose 12.5 mg/kg, route intraperitoneal; settings: in vivo, 48 h
Method in brief: (§1)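 DBA/2 mice, five per group, were infected i.v. via lateral tail vein with 2.51 × 10^4 CFU/mouse. Sodium salt in water was given IP twice daily at 50, 25, 12.5, 5 or 2.5 mg/kg. Kidneys were homogenized in saline, serially diluted and plated on SDA (35 °C, 30–48 h). CFU/g were compared with sham-treated mice by paired two-tailed t-test.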

Candida albicans [3] = experiment: Antimicrobial activity against Candida albicans MY1055 at 32 ug/mL after 24 hrs by broth macrodilution method; assay type: functional, organism-based
Candida albicans [4] = experiment: Antimicrobial activity against Candida albicans MY1055 after 24 hrs in presence of 50% mouse serum by broth macrodilution method; assay type: functional; settings: MY1055, 24 h; for MIC: read-out: MIC100
Candida parapsilosis = experiment: Antimicrobial activity against Candida parapsilosis ATCC 22019 […] by broth macrodilution method; assay type: functional; settings: Lodderomyces parapsilosis, read-out: MIC100
Aspergillus fumigatus [5] = experiment: Antimicrobial activity against Aspergillus fumigatus MF5668 after 48 hrs by broth macrodilution method; assay type: functional; settings: for MIC: read-out: MIC100
Method in brief: (§2)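 Broth MIC: inoculum 10^5 CFU/ml, incubated at 37 °C with 2-fold serial dilutions of compound in growth medium. MIC was the lowest concentration preventing visible growth.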

Aspergillus fumigatus [6] = experiment: Antimicrobial activity against Aspergillus fumigatus MF5668 in presence of 50% human serum after 48 hrs by broth macrodilution method; assay type: functional; settings: for MIC: read-out: MIC100
Nakaseomyces glabratus = experiment: Antimicrobial activity against Candida glabrata MY1381 […] by broth macrodilution method; assay type: functional; settings: for MIC: read-out: MIC100
Candida tropicalis = experiment: Antimicrobial activity against Candida tropicalis MY1012 after 24 hrs by broth macrodilution method; assay type: functional; settings: for MIC: read-out: MIC100; method in brief: as §2
Staphylococcus aureus = experiment: Antimicrobial activity against Staphylococcus aureus MB2865 […] by broth macrodilution method; assay type: functional; settings: read-out: MIC100
Pichia kudriavzevii = experiment: Antimicrobial activity against Candida krusei ATCC 6258 […] by broth macrodilution method; assay type: functional; settings: for MIC: read-out: MIC100
Clavispora lusitaniae = experiment: Antimicrobial activity against Candida lusitaniae MY1396 after 24 hrs by broth macrodilution method; assay type: functional; settings: for MIC: read-out: MIC100; method in brief: as §2
[7] = system: Trichophyton mentagrophytes; experiment: Antimicrobial activity against Trichophyton mentagrophytes MF7004 after 96 hrs by broth macrodilution method; assay type: functional; settings: for MIC: read-out: MIC100
Candida albicans [8] = experiment: Antimicrobial activity against Candida albicans MY1055 after 24 hrs by broth macrodilution method; assay type: functional; settings: for MIC: read-out: MIC100; method in brief: as §2
Candida albicans [9] = experiment: Antimicrobial activity against Candida albicans MY1055 infected DBA/2 mouse at <5 mg/kg, […] administered twice daily for 2 days; assay type: functional, organism-based
Mus musculus [10] = experiment: Toxicity in Candida albicans MY1055 infected DBA/2 mouse assessed as mouse mortality at 25 mg/kg, ip administered twice daily for 2 days; assay type: organism-based; set-up: dose 25 mg/kg, route intraperitoneal; settings: in vivo, 48 h; method in brief: as §1
[11] = Toxicity against human HEL cells; assay type: cell-based
Mus musculus [12] = experiment: Toxicity in Candida albicans MY1055 infected DBA/2 mouse assessed as mouse mortality at <5 mg/kg, ip administered twice daily for 2 days; assay type: organism-based; settings: in vivo, 48 h; method in brief: as §1
[13] = Half life in Candida albicans MY1055 infected iv dosed DBA/2 mouse; assay type: ADME, organism-based; settings: in vivo
[14] = Toxicity against human PC3 cells; assay type: cell-based, PC-3
[15] = Toxicity against human HCT116 cells; assay type: cell-based, HCT-116
[16] = Toxicity against human GTL16 cells; assay type: cell-based, GTL 16
Candida albicans [17] = experiment: Antimicrobial activity against Candida albicans MY1055 infected DBA/2 mouse at <5 mg/kg, ip administered twice daily for 2 days; assay type: functional, organism-based; method in brief: as §1
[18] = Clearance in Candida albicans MY1055 infected iv dosed DBA/2 mouse; assay type: ADME, organism-based; settings: in vivo
Mus musculus [19] = experiment: Toxicity in Candida albicans MY1055 infected DBA/2 mouse assessed as mouse mortality at 50 mg/kg, ip administered twice daily for 2 days; assay type: organism-based; set-up: dose 50 mg/kg, route intraperitoneal; settings: in vivo, 48 h; method in brief: as §1
Mus musculus [20] = experiment: Dose normalized AUC in Candida albicans MY1055 infected iv dosed DBA/2 mouse; assay type: ADME, organism-based; settings: in vivo

Structure (SMILES) | Activity (Mus musculus [2]) | MIC (Candida albicans [4]) | MIC (Candida parapsilosis) | MIC (Aspergillus fumigatus [5]) | MIC (Aspergillus fumigatus [6]) | MIC80 (Nakaseomyces glabratus) | MIC (Nakaseomyces glabratus) | MIC (Candida tropicalis) | MIC (Staphylococcus aureus) | MIC (Pichia kudriavzevii) | MIC (Clavispora lusitaniae) | MIC80 [7] | MIC [7] | MIC (Candida albicans [8]) | also measured
CCCCCCCCCCCCC(C)C(O)CC(=O)N[C@@H](C)C(=O)N[C@@H](CCO)C(=O)N[C@@H](CCC(=O)O)C(=O)NCC(=O)N[C@@H](CO)C(=O)N[C@@H](CC(N)=O)C(=O)N[C@H](C(=O)N[C@@H](CCO)C(=O)O)[C@@H](C)O (some centres undefined) (X1-A[hSer]EGSNT[hSer]-OH) | Non-toxic |  |  |  |  |  |  |  |  |  |  |  |  |  | Activity (Candida albicans [1]): inactive; Activity (Candida albicans [3]): inactive
CC[C@H](C)C[C@H](C)CCCCCCCCC(=O)N[C@H]1C[C@@H](O)[C@@H](NCCN)NC(=O)[C@@H]2[C@@H](O)CCN2C(=O)[C@H]([C@H](O)CCN)NC(=O)[C@H]([C@H](O)[C@@H](O)c2ccc(O)cc2)NC(=O)[C@@H]2C[C@@H](O)CN2C(=O)[C@H]([C@@H](C)O)NC1=O [CASPOFUNGIN] |  | 0.25 µg/mL | 0.5 µg/mL (≈ 0.457 µM) | > 32 µg/mL | > 32 µg/mL | < 0.03 µg/mL | 0.125 µg/mL (≈ 0.114 µM) | 0.125 µg/mL (≈ 0.114 µM) | 32 µg/mL (≈ 29.3 µM) | 1 µg/mL (≈ 0.915 µM) | 0.125 µg/mL (≈ 0.114 µM) | 0.03 µg/mL (≈ 0.0274 µM) | 32 µg/mL (≈ 29.3 µM) | 0.125 µg/mL (≈ 0.114 µM) | MIC80 (Candida albicans [4]): 0.125 µg/mL; MIC80 (Aspergillus fumigatus [5]): < 0.03 µg/mL; MIC80 (Aspergillus fumigatus [6]): 0.06 µg/mL; MIC80 (Candida tropicalis): < 0.03 µg/mL; MIC80 (Pichia kudriavzevii): 0.25 µg/mL (≈ 0.229 µM); MIC80 (Clavispora lusitaniae): < 0.03 µg/mL; MIC80 (Candida albicans [8]): < 0.03 µg/mL
CCCCCCCCCCCCC(C)C1CC(=O)N[C@@H](C)C(=O)NC(CCO)C(=O)N[C@@H](CCC(=O)O)C(=O)NCC(=O)N[C@@H](CO)C(=O)N[C@H](CC(N)=O)C(=O)N[C@H]([C@H](C)O)C(=O)NC(CCO)C(=O)O1 (some centres undefined) [PHOMAFUNGIN] | Toxic | > 32 µg/mL | 4 µg/mL (≈ 3.88 µM) | 4 µg/mL (≈ 3.88 µM) | > 32 µg/mL | 4 µg/mL (≈ 3.88 µM) | 8 µg/mL (≈ 7.77 µM) | > 32 µg/mL | > 32 µg/mL | 4 µg/mL (≈ 3.88 µM) | 4 µg/mL (≈ 3.88 µM) | 1 µg/mL (≈ 0.971 µM) | 2 µg/mL (≈ 1.94 µM) | 4 µg/mL (≈ 3.88 µM) | Activity (Candida albicans [9]): inactive; Activity (Mus musculus [10]): Toxic; IC50 [11]: 15.5 µM; Activity (Mus musculus [12]): Non-toxic; half-life [13]: 1.8 h; IC50 [14]: 19 µM; IC50 [15]: 20 µM; IC50 [16]: 26 µM; Activity (Candida albicans [17]): inactive; clearance [18]: 6.15 mL/min/kg; Activity (Mus musculus [19]): Toxic; AUC (Mus musculus [20]): 2.64 µM
